Experimental data gathered from unrelated publications.
Protocols differ between the studies behind these lines.
Target: Substance-P receptor (TACR1, Homo sapiens, UniProt P25103)

| SMILES | assay | conditions | inhibition |
| --- | --- | --- | --- |
| CC(C)Cn1cnc2c(N)nc3ccccc3c21 | ligand displacement, radioligand | 10 µM | -8% |
| CN(CCN1CCC(OC(=O)Nc2ccccc2-c2ccccc2)CC1)C(=O)c1ccc(CN2CCC(C(N)=O)CC2)cc1 | ligand displacement, radioligand | 1 µM | -6% |
| C[C@H](C(=O)N[C@H]1COc2ccccc2[C@@H]1S(C)(=O)=O)c1ccc(F)cc1 | cell-free assay | 10 µM | 11% |
| COc1ccc(S(=O)(=O)N2CCCCC2)cc1C | ligand displacement, radioligand | 10 µM | < 30% |
| c1ccc(C(NCCNC(c2ccccc2)c2ccccc2)c2ccccc2)cc1 | cell-free assay | 10 µM | 49% |
| O=C(Nc1cccnn1)N1CCN([C@@H]2CCOc3cc(C(F)(F)F)ccc32)CC1 | ligand displacement | 20 µM | 38% |
| CC(C)N1CCC[C@H]1CNC(=O)c1cn(C2CCCC2)c(=O)c2c1c1ccccc1n2C | ligand displacement, radioligand | 10 µM | 23% |
| CCCCCCCCCCCC(=O)OC[C@@H](COP(=O)(O)OCCNC(=O)c1ccc(Cn2c(=O)[nH]c3c(N)nc(OCCOC)nc32)cc1)OC(=O)CCCCCCCCCCC | ligand displacement, radioligand | 10 µM | 23% |
| COc1ccc(C(=O)NCc2cc(C(C)C)no2)cc1OC1CCN(C)CC1 | ligand displacement, radioligand | 10 µM | 22% |
